Results on 1 compound are retold here after ChEMBL document CHEMBL4699492, “Discovery of Novel Pyrazolo[3,4-b] Pyridine Derivatives with Dual Activities of Vascular Remodeling Inhibition and Vasodilation for the Treatment of Pulmonary Arterial Hypertension” (J Med Chem, 2020).

Series [1] has as its system Rattus norvegicus. Kind of series: Inhibition of vascular remodeling activity in Sprague-Dawley rat model of hypoxia-induced pulmonary artery hypertension assessed as increase in body weight at 10 mg/kg, po administered daily for 2 weeks. The format is functional, organism-based.
The subject of series [2] is Aorta. In words: Vasodilating activity in Sprague-Dawley rat aortic rings assessed as reduction in phenylephrine-induced contractions at 1 uM relative to control. The format is functional. In short, it runs like this: (§1)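 Thoracic aorta from male SD rats (250-280 g) anesthetized with chloral hydrate, cut into 4 mm rings. Rings held in Krebs-Henseleit at 37 °C gassed with 95% O2/5% CO2, under 2 g resting tension, equilibrated 60 min, and precontracted with 10^-7 M phenylephrine. Cumulative concentrations of 3×10^-9 to 10^-6 M (final) applied. Percent relaxation of the initial contraction taken at 1 µM, and EC50 derived.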

Series [3] relates to Rattus norvegicus. Kind of series: Inhibition of vascular remodeling activity in Sprague-Dawley rat model of hypoxia-induced pulmonary artery hypertension assessed as right ventricular systolic pressure at 10 mg/kg, po administered daily for 2 weeks by catheter method (reference value: 26.2 mmHg). The series is classed as functional.
The test system of series [4] is Rattus norvegicus. Kind of series: In vivo inhibition of AMPK in Sprague-Dawley rat model of hypoxia-induced pulmonary artery hypertension assessed as reduction in AMPK phosphorylation in lungs at 10 mg/kg, po administered daily for 2 weeks by Western blot analysis. The series is classed as functional, organism-based. In short, it runs like this:
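Hypoxic PAH model in male SD rats (160-200 g) kept at 10% O2 for 4 weeks. Oral dosing at 10 mg/kg daily for 14 days, suspended in 0.5% CMC-Na; control and hypoxia groups received vehicle only. Lungs homogenized in RIPA with protease and phosphatase inhibitors. 30 µg protein run on 10% SDS-PAGE, then PVDF blotting, with β-actin as loading reference. Three independent runs.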
Background: In western blotting, separated proteins are transferred to a membrane and probed.

Series [5] has as its system Aorta. Kind of series: Vasodilating activity in Sprague-Dawley rat aortic rings assessed as reduction in phenylephrine-induced contractions. The series is classed as functional, tissue-based. In short, it runs like this: as §1
The target of series [6] is T1, AMP-activated protein kinase, AMPK (Homo sapiens) (UniProt P54646+O43741+P54619+Q9UGJ0+Q9Y478+Q13131+Q9UGI9). In words: Inhibition of AMPK in TGFbeta-induced HLF1 cells assessed as reduction in cell migration measured after 24 hrs by wound healing assay. The format is cell-based. Particulars: dose microM 5-10, time 24.0 hrs. The gist of the method:
(§2)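 Wound-healing assay. 5 × 10^4 cells were seeded per well and grown 24 h to near confluence. The monolayer was scratched with a pipette tip and washed with PBS. Cells were then kept in 1% FBS medium with TGF-β (10 ng/mL) or under hypoxia (1% O2, 5% CO2, 94% N2), alone or with compound. Migration ran 24 h at 37 °C, imaged at 0 and 24 h. Mean ± SD from three independent experiments.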

In series [7] the target is T1, AMP-activated protein kinase, AMPK (Homo sapiens). Kind of series: Inhibition of AMPK in hypoxia-induced HPASMC assessed as reduction in cell migration measured after 24 hrs by wound healing assay. The format is tissue-based. Particulars: Pulmonary Artery Smooth Muscle Cells, dose microM 5-10, time 24.0 hrs. The gist of the method:
as §2

Series [8] in a line: Half life in human liver microsomes at 1.5 uM preincubated for 5 mins followed by NADPH addition and measured up to 45 mins by LC-MS/MS analysis. The format is ADME, Microsome. Particulars: time <=50 min. The gist of the method: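 Liver microsomes (0.75 mg/mL), human or SD rat, in 0.1 M potassium phosphate pH 7.4 with 3.0 mM MgCl2 and 1.5 µM compound, run in duplicate. After 5 min preincubation at 37 °C, reaction started with 3 mM NADPH. Quenched at 0, 5, 15, 30 and 45 min with ice-cold acetonitrile containing internal standard. Ketanserin served as positive control and a no-NADPH buffer incubation as negative control. LC-MS/MS read-out.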
For orientation: Microsomes from liver hold many membrane-bound enzymes, among them those of drug oxidation.

The subject of series [9] is Pulmonary Artery Smooth Muscle Cells. Kind of series: Stimulation of sGC in HPASMC assessed as increase in intracellular cGMP level at 100 uM measured after 1 hr in presence of PDE5 inhibitor IBMX by cGMP-d2/europium cryptate reagent based HTRF assay relative to control. The series is classed as tissue-based. The note with it: Homo sapiens, filed as activator. The gist of the method: (§3)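 HPASMCs were suspended at 100,000 cells/mL in PBS with 0.2% BSA, with or without 10 µM ODQ. Compounds were added as a 6-point, 10-fold dilution series; the top 2× stock was 200 µM. Incubation was 1 h at room temperature, in triplicate. cGMP-d2 in lysis buffer and europium cryptate were then added for 1 h before HTRF reading. Three independent experiments.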

Series [10] in a line: Protein binding in rat plasma. The format is ADME, cell-free. The note with it: read-out: PPB (converted).
Series [11] in a line: Antiproliferative activity against HLF1 cells measured after 48 hrs under hypoxic condition by CCK8 assay. The format is functional, cell-based. The note with it: Homo sapiens, HLF1, 48 h. The gist of the method: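 HPASMCs were grown in high-glucose D-MEM with 20% FBS, and HLF1 in D-MEM/F-12 (1:1) with 10% FBS. Cells were seeded for exponential growth, then exposed to a range of compound concentrations for 48 h at 37 °C under hypoxia (1% O2, 5% CO2, 94% N2). CCK-8 was added for 4 h and absorbance read at 490 nm. IC50 came from dose-response curves averaged over three independent experiments.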

For series [12], the target named is cGMP-specific 3',5'-cyclic phosphodiesterase (Homo sapiens) (UniProt O76074). Kind of series: Inhibition of PDE5A1 catalytic domain (535 to 860 residues) (unknown origin) expressed in Escherichia coli BL21 (DE3) at 100 nM using [3H]cGMP as substrate after 15 mins by liquid scintillation counting method relative to control. In short, it runs like this:
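PDE reaction in 50 mM Tris-HCl pH 8.0 with 4 mM MnCl2 or 10 mM MgCl2 and 1 mM DTT, using 3H-cGMP substrate. Run 15 min at room temperature, stopped with 0.2 M ZnSO4, and product precipitated with 0.2 M Ba(OH)2. Radioactivity of the supernatant counted by liquid scintillation. Inhibition rate calculated, with sildenafil as reference.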

Series [13] is described as follows: Antiproliferative activity against HPASMC assessed as reduction in TGFbeta-induced cell proliferation measured after 48 hrs by CCK8 assay. Particulars: Homo sapiens, Pulmonary Artery Smooth Muscle Cells. The series is classed as functional, tissue-based. The gist of the method:
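HPASMCs grown in high-glucose D-MEM with 20% FBS and HLF1 in D-MEM/F-12 (1:1) with 10% FBS. Cells stimulated with TGF-β (10 ng/mL) at 37 °C, 5% CO2, then exposed to a concentration range for 48 h. CCK-8 added for 4 h and absorbance read at 490 nm. IC50 derived from the curves.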
On the technique in general: Tetrazolium dyes change colour on reduction, which living cells bring about.

In series [14] the test system is Rattus norvegicus. In words: Inhibition of vascular remodeling activity in Sprague-Dawley rat model of hypoxia-induced pulmonary artery hypertension assessed as reduction in alpha-SMA expression in lungs at 10 mg/kg, po administered daily for 2 weeks by Western blot analysis. The series is classed as functional, organism-based. In short, it runs like this:
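Lungs came from hypoxic SD rats (10% O2, 4 weeks) dosed orally at 10 mg/kg daily for 14 days. Tissue was homogenised in RIPA buffer with protease and phosphatase inhibitors. 30 µg of protein was run on 10% SDS-PAGE and transferred to PVDF. Blots were probed overnight at 4 °C with anti-α-SMA (1:1000) and anti-β-actin (1:2000) and detected by fluorescence.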

Series [15] in a line: Solubility of compound in water at pH 7.3. The format is physicochemical. Particulars: buffer.
Series [16] addresses T1, AMP-activated protein kinase, AMPK (Homo sapiens). Kind of series: Inhibition of AMPK in TGFbeta-induced HPASMC assessed as reduction in cell migration measured after 24 hrs by wound healing assay. The series is classed as tissue-based. Particulars: Pulmonary Artery Smooth Muscle Cells, dose microM 5-10, time 24.0 hrs. The gist of the method:
as §2

Series [17] deals with Pulmonary Artery Smooth Muscle Cells. In words: Stimulation of sGC in HPASMC assessed as increase in intracellular cGMP level at 100 uM measured after 1 hr in absence of PDE5 inhibitor IBMX by cGMP-d2/europium cryptate reagent based HTRF assay relative to control. The format is tissue-based. The note with it: Homo sapiens. In short, it runs like this: as §3

Structures are written as SMILES. Values after ≈ are worked out from the molar mass of the structure shown. Active and inactive are the calls of the source. The calls are words filed in the database; no cut-off is given here.

Broadly, the inhibition is the relative decrease from the control value, in per cent. As usually defined, the Emax is the maximal effect, on the per cent scale that the assay sets. Usually EC50 stands for the concentration needed to bring the measured effect to its halfway point. For orientation: half-life means how long it takes for the measured level to halve. Read a low half-life as fast loss. What is called IC50 is the point on the concentration scale where inhibition reaches its midpoint. For orientation: solubility means how much of the substance goes into solution per volume. As to `Cc1ccccc1COc1nc2c(cc1-c1nc(N)cc(N)n1)c(C)nn2-c1ccccc1`, the inhibition result in [1], in series [4] and in series [14] was “Active” in each case. The Emax at 1 µM in [2] was determined as 63.2%. In addition, the Activity in [3] was 22 mmHg; in series [9] it was 40%; in series [17], 5%. Moreover, the half-maximal effective concentration (EC50) in [5] amounted to 0.29 µM. For the same compound, the inhibition entry in [6] is “Dose-dependent effect”; in series [7], “Dose-dependent effect”; in [12] it was 4.3%; in series [16], “Dose-dependent effect”. Moreover, in [8], the half-life at 1.5 µM is 2.08 h. For the same compound, in series [10], the fraction unbound was 0.007. Besides, the IC50 in series [11] came out at 34.9 µM; in series [13], 17 µM. The same compound displayed a solubility in [15] of 0.034 µg/mL (≈ 0.0777 µM).
